The source made the active and inactive calls.
Columns and labels:
[1] = target: T1, Adenosine receptor A1 (Homo sapiens) (UniProt P30542); assay: Displacement of [3H]N6-R-phenylisopropyladenosine from human A1AR expressed in CHO cells at 10 uM after 60 mins by scintillation counting analysis; format: cell-based
T1 sequence (whole entry): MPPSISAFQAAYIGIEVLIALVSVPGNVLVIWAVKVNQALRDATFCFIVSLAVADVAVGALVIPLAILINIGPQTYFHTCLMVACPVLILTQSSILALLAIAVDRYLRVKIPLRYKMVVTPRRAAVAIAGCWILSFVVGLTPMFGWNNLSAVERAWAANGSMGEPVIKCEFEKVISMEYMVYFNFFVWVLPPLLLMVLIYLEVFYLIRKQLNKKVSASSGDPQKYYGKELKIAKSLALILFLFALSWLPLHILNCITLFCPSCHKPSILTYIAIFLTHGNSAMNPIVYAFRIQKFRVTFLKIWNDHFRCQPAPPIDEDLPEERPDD
How it was run: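 Membranes from CHO cells stably expressing hA1AR, labelled with agonist [3H]N6-R-phenylisopropyladenosine. […] Compound stocks kept in DMSO at −80 °C; n = 3-4.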

Adenosine receptor A2a [2] = target: T2, Adenosine receptor A2a (Homo sapiens, UniProt P29274); assay: Displacement of [3H]2-[p-(2-carboxyethyl)phenyl-ethylamino]-5'-N-ethylcarboxamido-adenosine from human A2aAR expressed in HEK293 cells after 60 mins by scintillation counting analysis; format: cell-based
T2 sequence (P29274 whole entry): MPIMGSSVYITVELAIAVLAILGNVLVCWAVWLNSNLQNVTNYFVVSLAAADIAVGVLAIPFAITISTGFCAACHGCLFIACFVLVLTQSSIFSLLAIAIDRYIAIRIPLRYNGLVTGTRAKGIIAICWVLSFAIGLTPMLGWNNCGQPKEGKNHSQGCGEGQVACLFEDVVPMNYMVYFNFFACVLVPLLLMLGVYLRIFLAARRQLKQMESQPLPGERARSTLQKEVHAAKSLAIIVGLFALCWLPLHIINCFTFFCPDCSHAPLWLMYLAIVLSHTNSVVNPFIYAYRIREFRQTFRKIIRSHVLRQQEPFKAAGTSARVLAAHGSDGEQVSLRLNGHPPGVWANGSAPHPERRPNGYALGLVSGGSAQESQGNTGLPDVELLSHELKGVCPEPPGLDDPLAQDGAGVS

Adenosine receptor A3 [3] = target: T3, Adenosine receptor A3 (Homo sapiens, UniProt P0DMS8); assay: Displacement of [125I]N6-(4-amino-3-iodobenzyl)adenosine-5'-N-methyluronamide from human A3AR expressed in CHO cells after 60 mins by scintillation counting analysis; format: cell-based
T3 sequence (P0DMS8 whole entry): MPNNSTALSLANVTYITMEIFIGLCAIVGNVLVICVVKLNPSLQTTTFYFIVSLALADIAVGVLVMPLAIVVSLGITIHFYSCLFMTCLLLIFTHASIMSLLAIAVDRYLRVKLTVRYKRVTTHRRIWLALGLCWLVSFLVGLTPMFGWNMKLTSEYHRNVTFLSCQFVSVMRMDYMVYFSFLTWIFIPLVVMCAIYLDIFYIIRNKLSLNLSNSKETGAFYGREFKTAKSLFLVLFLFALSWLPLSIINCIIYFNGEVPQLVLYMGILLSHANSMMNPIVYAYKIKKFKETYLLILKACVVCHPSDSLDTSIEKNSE

Adenosine receptor A2a [4] = target: T2, Adenosine receptor A2a; assay: Displacement of [3H]2-[p-(2-carboxyethyl)phenyl-ethylamino]-5'-N-ethylcarboxamido-adenosine from human A2aAR expressed in HEK293 cells at 10 uM after 60 mins by scintillation counting analysis; format: cell-based
Mus musculus = assay: Reversal of pain in po dosed mouse chronic constriction injury model assessed as paw withdrawal threshold administered 7 days post injury measured after 1 hr; format: functional, organism-based
How it was run: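 Mouse chronic constriction injury model of neuropathic pain; compound given orally (po); mechanoallodynia read out as paw withdrawal threshold followed over time after dosing.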

Adenosine receptor A1 = target: T4, Adenosine receptor A1 (Homo sapiens, UniProt P30542); assay: Displacement of [3H]N6-R-phenylisopropyladenosine from human A1AR expressed in CHO cells after 60 mins by scintillation counting analysis; format: cell-based
T4 sequence (P30542 whole entry): T1 sequence (whole entry)

Adenosine receptor A3 [5] = target: T3, Adenosine receptor A3; assay: Binding affinity to human A3AR

Row | Structure (SMILES) | inhibition [1] [%] | inhibition (Adenosine receptor A2a [4]) [%] | also measured
1 | CNC(=O)[C@@]12C[C@@H]1[C@@H](n1cnc3c(N)nc(C#Cc4ccccc4)nc31)[C@H](O)[C@@H]2O | 28 |  | Ki (Adenosine receptor A2a [2]): 1.2 µM; Ki (Adenosine receptor A3 [3]): 0.00151 µM
2 | CNC(=O)[C@@]12C[C@@H]1[C@@H](n1cnc3c(N[C@@H]4C[C@H]4c4ccc(F)c(F)c4)nc(C#Cc4ccccc4)nc31)[C@H](O)[C@@H]2O | 11 | 0 | Ki (Adenosine receptor A3 [3]): 0.0169 µM
3 | CNC(=O)[C@@]12C[C@@H]1[C@@H](n1cnc3c(N[C@H]4C[C@@H]4c4ccc(F)c(F)c4)nc(C#Cc4ccccc4)nc31)[C@H](O)[C@@H]2O | 16 | 0 | Ki (Adenosine receptor A3 [3]): 0.00455 µM
4 | CNC(=O)[C@@]12C[C@@H]1[C@@H](n1cnc3c(N[C@@H]4C[C@H]4c4ccc(F)c(F)c4)nc(C#Cc4ccccn4)nc31)[C@H](O)[C@@H]2O | 19 | 25 | Activity (Mus musculus): Active
5 | CNC(=O)[C@@]12C[C@@H]1[C@@H](n1cnc3c(N[C@H]4C[C@@H]4c4ccc(F)c(F)c4)nc(C#Cc4ccccn4)nc31)[C@H](O)[C@@H]2O | 26 | 41 | 
6 | OC[C@H]1O[C@@H](n2cnc3c(NC4CC4c4ccccc4)nc(C#Cc4ccccc4)nc32)[C@H](O)[C@@H]1O (mixture of isomers) |  |  | Ki (Adenosine receptor A1): 0.124 µM
7 | O=[N+]([O-])c1cccc(C2CC2Nc2nc(C#Cc3ccccc3)nc3c2ncn3[C@@H]2O[C@H](CO)[C@@H](O)[C@H]2O)c1 (mixture of isomers) |  |  | Ki (Adenosine receptor A3 [5]): 0.0112 µM
8 | CNC(=O)[C@@]12C[C@@H]1[C@@H](n1cnc3c(NC4CC4c4ccc(F)c(F)c4)nc(C#Cc4ccccc4)nc31)[C@H](O)[C@@H]2O (mixture of isomers) | 11 | 6 | 
9 | CNC(=O)[C@@]12C[C@@H]1[C@@H](n1cnc3c(NC4CC4c4cccc(Br)c4)nc(C#Cc4ccccc4)nc31)[C@H](O)[C@@H]2O (mixture of isomers) | 17 | 32 | 
10 | CNC(=O)[C@@]12C[C@@H]1[C@@H](n1cnc3c(NC4CC4c4cccc(C)c4)nc(C#Cc4ccccc4)nc31)[C@H](O)[C@@H]2O (mixture of isomers) | 8 | 53 | 
11 | CNC(=O)[C@@]12C[C@@H]1[C@@H](n1cnc3c(NC4CC4c4cccc(Cl)c4)nc(C#Cc4ccccc4)nc31)[C@H](O)[C@@H]2O (mixture of isomers) | 6 | 39 | 
12 | CNC(=O)[C@@]12C[C@@H]1[C@@H](n1cnc3c(NC4CC4c4cccc(F)c4)nc(C#Cc4ccccc4)nc31)[C@H](O)[C@@H]2O (mixture of isomers) | 18 | 0 | 
13 | CNC(=O)[C@@]12C[C@@H]1[C@@H](n1cnc3c(NC4CC4c4ccccc4)nc(C#Cc4ccccc4)nc31)[C@H](O)[C@@H]2O (mixture of isomers) | 2 | 43 | 

Source: ChEMBL document CHEMBL3352566 (Bioorg Med Chem Lett, 2014)
